MsrA inh = bovine MsrA enzyme inhibitors, primary screen, biochemical, absorbance, HTS; Methionine sulfoxide reductase A (Bos taurus); purified bovine MsrA, absorbance read-out; inhibition, % at 15.5 µM; 360,000 compounds, 0.75% hits
VIM-2 inh = VIM-2 metallo-beta-lactamase inhibitors, primary screen, biochemical, epi-absorbance readout, Pseudomonas aeruginosa enzyme. purified VIM-2, nitrocefin hydrolysis, epi-absorbance fluorescence. inhibition, % at 5.6 µM. 290,000 compounds, 0.89% hits. AID 1527, 2009;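 active = inhibition above the mean of all tested compounds plus 3 SD, cutoff set per screening run, cut at about 7.5% in these data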;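 note: red hydrolysis product quenches plate fluorescence so inhibitors raise well fluorescence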
PKA-R2B act = activators of PKA-R2B holoenzyme, primary screen, biochemical, fluorescence polarization, Cy5-IP20, human; PKA-R2B holoenzyme dissociation; R2B truncated from residue 108, S112A mutant; 0% DMSO only, 100% 113 µM cGMP; activation, % at 11.4 µM; 340,000 compounds, 0.079% hits; AID 504700, 2011;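 active = activation above a cutoff set at the mean over all compounds plus 3 SD, cut at about 18% in these data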;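 note: higher means more holoenzyme dissociation and a rise in polarization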
Target sequence (P31323 whole entry, looked up, other chains not shown, the tested form may be a part): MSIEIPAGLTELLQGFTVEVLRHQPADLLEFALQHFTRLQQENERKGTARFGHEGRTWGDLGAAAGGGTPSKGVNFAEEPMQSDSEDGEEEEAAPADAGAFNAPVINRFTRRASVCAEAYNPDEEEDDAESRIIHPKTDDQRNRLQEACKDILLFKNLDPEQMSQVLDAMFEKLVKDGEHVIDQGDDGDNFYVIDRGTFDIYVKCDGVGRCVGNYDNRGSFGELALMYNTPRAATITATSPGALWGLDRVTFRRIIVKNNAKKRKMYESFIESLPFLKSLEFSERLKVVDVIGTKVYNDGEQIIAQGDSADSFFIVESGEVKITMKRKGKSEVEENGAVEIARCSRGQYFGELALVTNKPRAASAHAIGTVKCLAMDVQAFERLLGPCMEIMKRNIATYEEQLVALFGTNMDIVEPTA
PKA-R1A activ = activators of PKA-R1A holoenzyme, primary screen, biochemical, fluorescence polarization, Cy5-IP20, bovine R1A, mouse PKAc | AID 504707, 2011 | activation, % at 11.4 µM | PKA-R1A dissociation; scaled: DMSO 0%, 113 µM cGMP 100% | 340,000 compounds, 0.083% hits;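 active = percent activation above the mean of all tested compounds plus 3 SD, cut at about 19% in these data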;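 note: higher means more PKAc released from R1A so a rise in polarization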
IMP-1 inh = IMP-1 metallo-beta-lactamase inhibitors, primary screen, biochemical, epi-absorbance readout, Pseudomonas aeruginosa enzyme | inhibition, % at 5.6 µM | 290,000 compounds, 0.45% hits | purified IMP-1, nitrocefin hydrolysis, epi-absorbance fluorescence | AID 1556, 2009;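 active = inhibition above the mean plus 3 SD of all compounds in the same screening run, cut at about 4.5% in these data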
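Assay system: purified IMP-1; Quantity: IMP-1 0.2 nM before substrate addition; Medium: HEPES buffer pH 7.1 with ZnSO4 and Brij 35; Incubation: 15 min enzyme–compound preincubation, then 25 min nitrocefin reaction, 25 °C; Signal: fluorescence quenching readout, ex 480/em 530 nm; Controls: DMSO with and without IMP-1; Repeats: singlicate testing.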
MsrA act = bovine MsrA enzyme activators, primary screen, biochemical, absorbance, HTS | purified bovine MsrA, absorbance read-out | 360,000 compounds, 0.3% hits | activation, % at 10.6 µM; in the data active = activation above about 7.5%
MsrA inh confirm = bovine MsrA inhibitors, retest, confirmation, biochemical, absorbance, HTS | 2,300 compounds, 41% hits | purified bovine MsrA, absorbance read-out | AID 651822, 2012 | inhibition, % at 15.5 µM | shares compounds with MsrA inh;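 note: coupled to thioredoxin reductase with NADPH and selenocystamine and DMSO as substrate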
Hits are given with their value; n = inactive; x = not tested or not shown. Compounds with a hit are over-represented: about 2.1% of the library has one in this group of screens. Cut-off read from the data, not from the text of the source, unless noted: active = inhibition above about 4.5%; inactive = the rest.

SMILES	MsrA inh	VIM-2 inh	PKA-R2B act	PKA-R1A activ	IMP-1 inh	MsrA act	MsrA inh confirm
CCCc1nnc(NC(=O)c2cccc(OC)c2)s1	n	n	n	n	n	n	x
O=C(O)c1cc([N+](=O)[O-])ccc1NCc1ccccn1	n	x	n	n	x	n	x
Cc1cc(N/N=C/c2ccc(N(C)C)cc2)c2ccccc2n1	5.0	n	n	n	n	n	n
O=C(COC(=O)c1cc(Cl)nc(Cl)c1)NC1CCCCCC1	n	x	n	n	x	n	x
CCCOc1ccc(C(=O)CCC(=O)Nc2ccc(N3CCN(C)CC3)cc2)cc1	n	x	n	n	x	n	x
O=C(Cc1cccs1)N/N=C/C=C/c1ccccc1[N+](=O)[O-]	n	n	x	x	n	n	x
COC(=O)CSc1nn(-c2ccc(F)cc2)c(=S)s1	5.2	n	n	n	n	n	n
COc1ccc(C(=O)N/N=C/c2cc3ccccc3[nH]c2=O)cc1	5.0	n	n	n	n	n	n
C=CCn1cccc(C(=O)Nc2ccc(SC)cc2)c1=O	n	n	n	n	n	n	x
O=c1[nH]cc(N=Cc2cc([N+](=O)[O-])ccc2O)c(=O)[nH]1	x	n	x	x	n	x	x
COc1ccc(C(=O)N=c2sccn2C)cc1	5.8	n	n	n	n	n	n
COC(=O)C1C(=O)C2=C(CC1C)NC(C)=C(C(=O)OC1CCCC1)C2c1ccc(N(C)C)cc1 (stereo unspecified)	n	n	n	n	n	n	x
COc1ccc2[nH]c(C(=O)N/N=C/c3ccc(OC)c(O)c3)cc2c1	7.5	n	n	n	n	n	7.8
C=Cc1ccc(Cn2c(C)c(C(=O)NCc3cccc([N+](=O)[O-])c3)sc2=O)cc1	n	x	x	x	x	n	x
CCCCNc1cccc2c1S(=O)(=O)N[C@@H](Cc1ccccc1)CO2	n	x	x	x	x	x	x
O=[N+]([O-])c1ccc(NN=C(C2CC2)C2CC2)c([N+](=O)[O-])c1	n	x	n	n	x	n	x
O=C(O)c1cccc2c1-c1c(cccc1[N+](=O)[O-])C2	5.9	x	n	n	x	n	n
O=C(N/N=C/c1ccc[nH]1)c1ccc2c(c1)OCO2	5.1	n	n	n	n	n	n
CC(=O)c1ccc(NC(=O)/C(=C\c2ccco2)NC(=O)c2ccco2)cc1	5.7	n	n	n	n	n	5.4
CCOC(=O)N1CCN(/C=C(\C#N)c2nc3ccccc3s2)CC1	7.0	n	n	n	n	n	5.2
COC(=O)c1c(NC(=O)c2cccnc2)sc(C(=O)N(C)C)c1C	n	n	n	n	n	n	x
COc1cc(/C=N/Nc2cc(C)nc(NS(=O)(=O)c3ccc(C)cc3)n2)ccc1O	5.5	n	n	n	n	n	5.7
Cc1ccc(N2C(=O)c3cccc4c([N+](=O)[O-])ccc(c34)C2=O)c2cccnc12	n	n	n	n	n	n	x
COc1cc(/C=C(\C#N)C(=O)NCC2CCCO2)ccc1OCC(=O)O (stereo unspecified)	5.5	n	x	x	n	n	n
CC1(C)C2CCC1(C)C(NCC(O)COc1ccc(C#N)cc1)C2 (stereo unspecified)	n	n	n	n	n	n	x
SMILES	MsrA inh	VIM-2 inh	PKA-R2B act	PKA-R1A activ	IMP-1 inh	MsrA act	MsrA inh confirm
O=C(Nc1ccc(Cl)c(S(=O)(=O)N2CCCC2)c1)c1nn(CCO)c(=O)c2ccccc12	n	x	n	n	x	n	x
CCOC(=O)Cc1csc(NC(=O)/C=C/c2ccc(Br)o2)n1	5.5	n	n	n	n	n	n
Cc1ccsc1/C=N\NC(=O)c1ccc2c(c1)OCO2	5.1	n	n	n	n	n	5.5
CCOc1cccc(C(=O)NC(=S)Nc2ccccc2)c1	n	n	n	n	n	n	x
CC12C=CC(=O)C=C1CCC1C2C(O)CC2(C)C1CCC2(O)C(=O)CO (stereo unspecified)	n	x	n	n	x	n	x
CC1Sc2ccc(C#N)cc2N(Cc2cccc(C(F)(F)F)c2)C1=O (stereo unspecified)	5.4	x	x	x	x	n	n
CCN1/C(=C/c2ccc3cc(C)ccc3[n+]2CC)Sc2cc(C)ccc21	n	n	n	n	n	n	x
O=C(N/N=C/c1ccncc1)c1cc2ccccc2o1	5.8	n	n	n	n	n	n
O=C(Nc1nnc(CCN2CCCCC2)s1)c1ccc(Cl)cc1Cl	n	n	n	n	n	n	x
CCCNC(=O)COC(=O)/C=C/c1ccc(C)o1	5.8	n	n	n	n	n	5.5
Cc1ccc(/C=N/NC(=O)c2ccccn2)s1	4.9	n	n	n	n	n	5.2
Cc1ccc(N=Cc2ccc(N(C)C)cc2)cc1	6.5	n	n	n	n	n	n
Cc1ccc(/C=C(\NC(=O)c2ccccc2)C(=O)NCC2CCCO2)o1 (stereo unspecified)	n	n	n	n	n	n	x
COc1ccc(-c2cc(C(F)(F)F)n3nc(C(=O)N4CCOCC4)nc3n2)cc1	7.7	n	n	n	n	n	4.9
COc1ccc(C(=O)N/N=C(\C)c2ccc3c(c2)C2C=CCC2C(c2ccccc2)N3)cc1 (stereo unspecified)	x	n	n	n	n	n	x
C#CCOCCOCCOCCNc1nc(N2CCN(C(=O)[C@H]([C@@H](C)CC)n3cc([C@@H](N)CO)nn3)CC2)nc(N2CCN(C(=O)[C@H](CCCCN)n3cc([C@@H](N)CO)nn3)CC2)n1	n	x	n	n	x	n	x
COC(=O)c1ccsc1NC(=O)c1ccco1	n	n	n	n	n	n	x
CCCCCCCC1=NN(c2ccc(S(=O)(=O)O)cc2)C(=O)C1N=O (stereo unspecified)	n	x	n	n	x	n	x
O=C(c1nc2nc(-c3ccccc3)cc(C(F)(F)F)n2n1)N1CCCCC1	n	n	n	n	n	n	x
Nc1ccccc1-c1nnn(CC(=O)Nc2ccc3c(c2)OCCO3)n1	n	n	n	n	n	n	x
Oc1ccc(-c2n[nH]c(=S)n2Cc2ccco2)cc1	n	n	n	n	n	n	x
Cc1cc(/C=C(\C#N)C(=O)Nc2ccccc2F)c(C)[nH]1	4.7	n	n	n	n	n	n
COc1cc(/C=C2\SC(=S)N(NC(=O)c3ccccc3O)C2=O)ccc1O	n	n	n	n	n	n	x
Cc1nc(Cl)cc(N/N=C/c2ccc(O)cc2O)n1	5.7	n	n	n	n	n	6.2
CCn1c(/C=C/c2ccc(O)cc2)nc2ccccc2c1=O	5.3	n	n	n	n	n	4.8
O=C(CCCc1ccccc1)Nc1ccc(S(=O)(=O)N2CCOCC2)cc1	n	n	n	n	n	n	x

Assay outcomes: PubChem BioAssay, The Scripps Research Institute Molecular Screening Center
